Results taken from ChEMBL document CHEMBL2176955, “Discovery of the macrocycle 11-(2-pyrrolidin-1-yl-ethoxy)-14,19-dioxa-5,7,26-triaza-tetracyclo[19.3.1.1(2,6).1(8,12)]heptacosa-1(25),2(26),3,5,8,10,12(27),16,21,23-decaene (SB1518), a potent Janus kinase 2/fms-like tyrosine kinase-3 (JAK2/FLT3) inhibitor for the treatment of myelofibrosis and …” (J Med Chem, 2011).
pIC50: −log10 of the molar value.

What was measured:
[1] = biological target: Non-receptor tyrosine-protein kinase TYK2 (Homo sapiens, UniProt P29597); experiment: Inhibition of recombinant TYK2
Non-receptor tyrosine-protein kinase TYK2, sequence (P29597 whole entry): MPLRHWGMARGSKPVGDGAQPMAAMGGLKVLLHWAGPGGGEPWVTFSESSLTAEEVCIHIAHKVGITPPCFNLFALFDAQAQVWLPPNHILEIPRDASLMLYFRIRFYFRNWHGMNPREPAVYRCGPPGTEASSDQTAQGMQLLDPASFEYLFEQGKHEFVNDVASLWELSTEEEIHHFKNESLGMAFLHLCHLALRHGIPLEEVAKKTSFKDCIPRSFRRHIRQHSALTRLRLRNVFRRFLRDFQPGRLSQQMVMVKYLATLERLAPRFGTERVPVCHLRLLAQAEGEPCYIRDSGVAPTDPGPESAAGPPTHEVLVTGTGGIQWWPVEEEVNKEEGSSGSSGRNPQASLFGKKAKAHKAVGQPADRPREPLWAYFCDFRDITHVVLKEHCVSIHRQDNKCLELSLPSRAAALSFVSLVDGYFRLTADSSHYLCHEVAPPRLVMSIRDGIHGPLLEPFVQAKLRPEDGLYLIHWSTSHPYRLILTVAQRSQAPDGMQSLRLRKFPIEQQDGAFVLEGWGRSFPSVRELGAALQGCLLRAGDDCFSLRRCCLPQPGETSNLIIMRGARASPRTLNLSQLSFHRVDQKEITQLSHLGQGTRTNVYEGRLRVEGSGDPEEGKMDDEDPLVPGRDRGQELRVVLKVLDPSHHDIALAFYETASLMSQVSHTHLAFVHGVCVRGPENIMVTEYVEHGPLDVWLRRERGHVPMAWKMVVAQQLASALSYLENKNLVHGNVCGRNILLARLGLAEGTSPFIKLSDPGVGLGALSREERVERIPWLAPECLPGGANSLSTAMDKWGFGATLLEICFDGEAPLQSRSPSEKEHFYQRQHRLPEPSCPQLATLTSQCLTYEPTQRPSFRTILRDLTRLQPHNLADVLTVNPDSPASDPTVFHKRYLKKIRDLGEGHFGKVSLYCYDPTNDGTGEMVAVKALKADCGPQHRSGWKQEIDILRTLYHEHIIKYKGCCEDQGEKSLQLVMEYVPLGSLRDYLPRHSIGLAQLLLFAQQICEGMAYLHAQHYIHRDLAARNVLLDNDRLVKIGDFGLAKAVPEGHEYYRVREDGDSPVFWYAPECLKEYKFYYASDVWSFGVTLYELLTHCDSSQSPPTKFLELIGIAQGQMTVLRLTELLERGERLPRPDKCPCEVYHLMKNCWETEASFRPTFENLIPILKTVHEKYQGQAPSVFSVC

[2] = biological target: T1, Tyrosine-protein kinase JAK3 (Homo sapiens, UniProt P52333); experiment: Inhibition of recombinant JAK3 using Poly (Glu,Ala,Tyr) as substrate after 2 hrs by luminescence assay
T1 sequence (P52333 whole entry): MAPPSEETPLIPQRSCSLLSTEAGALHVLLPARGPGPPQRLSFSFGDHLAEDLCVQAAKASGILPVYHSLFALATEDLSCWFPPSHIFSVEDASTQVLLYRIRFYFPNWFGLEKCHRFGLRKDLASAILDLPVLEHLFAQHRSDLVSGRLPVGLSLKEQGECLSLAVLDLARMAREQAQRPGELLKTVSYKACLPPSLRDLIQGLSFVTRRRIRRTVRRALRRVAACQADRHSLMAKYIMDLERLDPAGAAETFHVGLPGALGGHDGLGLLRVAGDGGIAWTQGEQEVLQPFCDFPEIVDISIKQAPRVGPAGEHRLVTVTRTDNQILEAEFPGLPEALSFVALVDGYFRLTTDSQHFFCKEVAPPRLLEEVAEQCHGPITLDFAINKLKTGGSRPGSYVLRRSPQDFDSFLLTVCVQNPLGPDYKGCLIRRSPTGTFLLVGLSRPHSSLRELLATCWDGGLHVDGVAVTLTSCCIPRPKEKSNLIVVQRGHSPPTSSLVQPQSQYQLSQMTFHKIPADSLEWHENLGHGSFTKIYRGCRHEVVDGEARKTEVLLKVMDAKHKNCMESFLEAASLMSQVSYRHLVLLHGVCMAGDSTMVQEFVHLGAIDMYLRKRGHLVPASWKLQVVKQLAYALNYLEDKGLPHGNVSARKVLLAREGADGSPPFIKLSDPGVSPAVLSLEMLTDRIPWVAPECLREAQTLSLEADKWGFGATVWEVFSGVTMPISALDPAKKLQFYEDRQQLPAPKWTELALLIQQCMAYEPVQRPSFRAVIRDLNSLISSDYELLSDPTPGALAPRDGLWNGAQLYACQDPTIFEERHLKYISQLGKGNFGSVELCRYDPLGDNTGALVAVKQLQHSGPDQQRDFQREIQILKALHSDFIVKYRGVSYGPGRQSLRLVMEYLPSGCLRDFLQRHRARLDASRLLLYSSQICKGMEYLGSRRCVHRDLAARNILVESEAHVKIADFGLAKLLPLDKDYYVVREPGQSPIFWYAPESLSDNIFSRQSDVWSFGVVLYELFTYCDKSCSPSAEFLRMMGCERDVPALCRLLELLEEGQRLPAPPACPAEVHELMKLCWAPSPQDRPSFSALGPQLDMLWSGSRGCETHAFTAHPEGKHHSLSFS

[3] = biological target: Tyrosine-protein kinase JAK1 (Homo sapiens, UniProt P23458); experiment: Inhibition of recombinant JAK1 using Poly (Glu,Ala,Tyr) as substrate after 2 hrs by luminescence assay
Tyrosine-protein kinase JAK1, sequence (P23458 whole entry): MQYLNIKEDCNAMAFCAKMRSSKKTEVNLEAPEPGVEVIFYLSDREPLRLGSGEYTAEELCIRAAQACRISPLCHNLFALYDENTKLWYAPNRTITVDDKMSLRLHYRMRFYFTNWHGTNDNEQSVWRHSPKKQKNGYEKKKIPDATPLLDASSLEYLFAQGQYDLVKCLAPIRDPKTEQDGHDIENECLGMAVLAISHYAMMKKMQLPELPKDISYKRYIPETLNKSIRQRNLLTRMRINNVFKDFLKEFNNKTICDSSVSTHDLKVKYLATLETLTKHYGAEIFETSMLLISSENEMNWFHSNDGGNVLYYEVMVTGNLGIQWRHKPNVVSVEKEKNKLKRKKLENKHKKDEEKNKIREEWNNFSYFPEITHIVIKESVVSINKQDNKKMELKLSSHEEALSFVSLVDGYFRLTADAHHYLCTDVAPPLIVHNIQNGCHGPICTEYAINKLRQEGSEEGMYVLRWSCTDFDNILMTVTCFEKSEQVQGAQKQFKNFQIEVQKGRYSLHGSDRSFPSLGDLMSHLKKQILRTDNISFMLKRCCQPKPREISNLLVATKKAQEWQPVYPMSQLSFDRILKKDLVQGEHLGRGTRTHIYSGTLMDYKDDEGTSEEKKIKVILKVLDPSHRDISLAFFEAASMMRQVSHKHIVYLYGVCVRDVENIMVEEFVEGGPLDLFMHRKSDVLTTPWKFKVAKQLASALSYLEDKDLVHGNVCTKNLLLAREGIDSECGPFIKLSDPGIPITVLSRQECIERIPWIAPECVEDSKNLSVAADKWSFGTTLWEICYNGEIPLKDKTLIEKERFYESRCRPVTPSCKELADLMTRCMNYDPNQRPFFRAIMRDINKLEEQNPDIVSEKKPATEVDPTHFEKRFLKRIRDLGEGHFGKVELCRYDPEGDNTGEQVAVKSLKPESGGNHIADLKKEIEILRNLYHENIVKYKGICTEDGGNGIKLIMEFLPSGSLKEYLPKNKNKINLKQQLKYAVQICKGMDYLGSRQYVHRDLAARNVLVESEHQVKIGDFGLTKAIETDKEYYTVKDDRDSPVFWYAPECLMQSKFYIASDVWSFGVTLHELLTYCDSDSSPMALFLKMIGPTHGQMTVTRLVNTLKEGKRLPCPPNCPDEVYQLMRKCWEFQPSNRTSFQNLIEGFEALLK
Procedure, shortened: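 Luciferase-coupled ATP-depletion luminescence assay in 50 mM Hepes pH 7.5 with MgCl₂, MnCl₂, BGP, DTT and orthovanadate, 2 h at room temperature. Conditions per target: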

[4] = biological target: Tyrosine-protein kinase JAK2 (Homo sapiens, UniProt O60674); experiment: Inhibition of recombinant JAK2 using Poly (Glu,Ala,Tyr) as substrate after 2 hrs by luminescence assay
Tyrosine-protein kinase JAK2, sequence (O60674 whole entry): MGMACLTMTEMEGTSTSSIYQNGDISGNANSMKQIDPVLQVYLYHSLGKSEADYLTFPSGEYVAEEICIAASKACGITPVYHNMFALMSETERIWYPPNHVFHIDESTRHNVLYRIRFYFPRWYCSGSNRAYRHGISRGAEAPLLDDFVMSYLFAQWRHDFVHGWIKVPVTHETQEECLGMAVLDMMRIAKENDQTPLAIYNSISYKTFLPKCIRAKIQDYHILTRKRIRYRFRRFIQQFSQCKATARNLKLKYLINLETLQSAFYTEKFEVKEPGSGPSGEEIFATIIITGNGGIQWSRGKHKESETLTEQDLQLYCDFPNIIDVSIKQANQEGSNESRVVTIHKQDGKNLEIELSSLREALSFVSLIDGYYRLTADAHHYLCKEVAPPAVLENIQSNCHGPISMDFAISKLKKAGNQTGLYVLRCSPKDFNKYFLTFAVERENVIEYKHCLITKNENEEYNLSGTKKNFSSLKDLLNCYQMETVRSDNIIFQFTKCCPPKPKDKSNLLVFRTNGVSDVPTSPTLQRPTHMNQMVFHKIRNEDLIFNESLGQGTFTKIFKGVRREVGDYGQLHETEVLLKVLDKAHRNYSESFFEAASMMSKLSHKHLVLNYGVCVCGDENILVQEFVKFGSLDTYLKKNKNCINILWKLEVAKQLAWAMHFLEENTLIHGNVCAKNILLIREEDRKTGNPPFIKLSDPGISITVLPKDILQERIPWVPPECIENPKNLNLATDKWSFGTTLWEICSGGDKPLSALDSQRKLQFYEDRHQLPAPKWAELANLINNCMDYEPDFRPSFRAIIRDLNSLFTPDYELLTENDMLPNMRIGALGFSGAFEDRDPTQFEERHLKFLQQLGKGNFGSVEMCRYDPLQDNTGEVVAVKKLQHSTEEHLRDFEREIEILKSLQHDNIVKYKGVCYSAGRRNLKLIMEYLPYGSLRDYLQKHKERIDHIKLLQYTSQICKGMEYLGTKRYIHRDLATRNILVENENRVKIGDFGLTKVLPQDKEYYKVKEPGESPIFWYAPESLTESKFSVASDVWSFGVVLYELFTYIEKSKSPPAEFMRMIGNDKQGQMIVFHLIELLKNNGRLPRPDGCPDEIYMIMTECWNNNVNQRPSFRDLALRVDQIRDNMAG

[5] = biological target: Cyclin-dependent kinase 2/cyclin A (Homo sapiens, UniProt P24941); experiment: Inhibition of recombinant CDK2/Cyclin A using RbinG as substrate after 2 hrs by luminescence assay; type: protein-complex assay
[6] = physchem; details: phosphate buffer saline, pH 7
[7] = biological target: T2, Receptor-type tyrosine-protein kinase FLT3 (Homo sapiens, UniProt P36888); experiment: Inhibition of recombinant FLT3 using Poly (Glu,Tyr) as substrate after 2 hrs by luminescence assay
T2 sequence (P36888 whole entry): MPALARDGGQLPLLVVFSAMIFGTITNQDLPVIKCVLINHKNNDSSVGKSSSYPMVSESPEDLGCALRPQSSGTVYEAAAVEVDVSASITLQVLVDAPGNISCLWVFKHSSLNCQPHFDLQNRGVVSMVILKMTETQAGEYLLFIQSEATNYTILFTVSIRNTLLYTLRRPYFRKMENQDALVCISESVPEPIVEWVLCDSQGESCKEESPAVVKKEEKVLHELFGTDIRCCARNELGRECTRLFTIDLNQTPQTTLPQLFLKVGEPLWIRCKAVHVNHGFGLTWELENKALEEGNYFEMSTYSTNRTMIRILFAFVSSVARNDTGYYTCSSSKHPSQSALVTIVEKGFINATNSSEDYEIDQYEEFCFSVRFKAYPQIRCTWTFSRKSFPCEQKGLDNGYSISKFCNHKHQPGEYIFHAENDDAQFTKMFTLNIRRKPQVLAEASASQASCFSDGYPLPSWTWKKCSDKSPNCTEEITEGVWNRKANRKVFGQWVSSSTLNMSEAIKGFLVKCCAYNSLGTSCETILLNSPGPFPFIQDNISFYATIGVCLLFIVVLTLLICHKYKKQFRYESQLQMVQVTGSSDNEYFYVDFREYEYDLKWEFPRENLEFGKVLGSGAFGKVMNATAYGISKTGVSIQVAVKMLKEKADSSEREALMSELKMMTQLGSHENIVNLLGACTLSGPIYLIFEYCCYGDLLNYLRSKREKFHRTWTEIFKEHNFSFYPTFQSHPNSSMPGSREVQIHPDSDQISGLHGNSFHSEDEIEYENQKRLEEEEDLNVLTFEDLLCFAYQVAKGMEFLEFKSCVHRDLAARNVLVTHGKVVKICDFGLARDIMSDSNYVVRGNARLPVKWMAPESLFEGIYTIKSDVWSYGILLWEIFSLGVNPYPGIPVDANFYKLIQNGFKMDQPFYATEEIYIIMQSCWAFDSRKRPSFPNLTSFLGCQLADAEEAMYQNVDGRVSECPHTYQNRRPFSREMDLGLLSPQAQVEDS

| Structure (SMILES) | pIC50 [1] | pIC50 [2] | pIC50 [3] | pIC50 [4] | pIC50 [5] | solubility [6] [µg/mL] | pIC50 [7] |
| --- | --- | --- | --- | --- | --- | --- | --- |
| C1=CCOc2cccc(c2)Nc2nccc(n2)-c2cccc(c2)OCC1 (mixture of isomers) | 7.15 | < 5.00 | < 5.00 | 6.64 | 6.48 | < 10 | 6.06 |
| COc1ccc2cc1COCC=CCCOc1cccc(c1)-c1ccnc(n1)N2 (mixture of isomers) | 6.82 | – | 5.52 | 6.89 | < 5.00 | – | 6.51 |
| COc1ccc2cc1COCC=CCOc1cccc(c1)-c1ccnc(n1)N2 (mixture of isomers) | 6.92 | – | 5.24 | 6.59 | 6.44 | < 10 | 7.11 |
| COc1ccc2cc1COCC=CCOCc1cccc(c1)-c1ccnc(n1)N2 (mixture of isomers) | 6.68 | 5.92 | 5.72 | 7.15 | 6.07 | – | 6.72 |
| Oc1ccc2cc1COCC=CCOCc1cccc(c1)-c1ccnc(n1)N2 (mixture of isomers) | 6.77 | 5.96 | 6.40 | 7.28 | 6.68 | – | 6.77 |
| C1=CCOCc2cc(ccc2N2CCOCC2)Nc2nccc(n2)-c2cccc(c2)COC1 (mixture of isomers) | 6.80 | – | 5.06 | 7.22 | < 5.00 | – | 7.49 |
| C1=CCOCc2cc(ccc2N2CCNCC2)Nc2nccc(n2)-c2cccc(c2)COC1 (mixture of isomers) | 6.85 | 5.80 | 5.60 | 7.08 | 5.47 | 8.79 | 7.31 |
| CN1CCN(c2ccc3cc2COCC=CCOCc2cccc(c2)-c2ccnc(n2)N3)CC1 (mixture of isomers) | 6.72 | – | 5.44 | 7.39 | < 5.00 | 26.4 | 7.52 |
| CC(=O)N1CCN(c2ccc3cc2COCC=CCOCc2cccc(c2)-c2ccnc(n2)N3)CC1 (mixture of isomers) | 6.96 | 5.22 | 5.55 | 6.92 | 5.21 | – | 7.42 |
| CCS(=O)(=O)N1CCN(c2ccc3cc2COCC=CCOCc2cccc(c2)-c2ccnc(n2)N3)CC1 (mixture of isomers) | 6.85 | < 5.00 | < 5.00 | 6.82 | < 5.00 | – | 6.82 |
| CN(C)CCN(C)c1ccc2cc1COCC=CCOCc1cccc(c1)-c1ccnc(n1)N2 (mixture of isomers) | 7.15 | – | 5.44 | 7.11 | 7.06 | 171 | 7.51 |
| ClCCOc1ccc2cc1COCC=CCOCc1cccc(c1)-c1ccnc(n1)N2 (mixture of isomers) | 6.33 | < 5.00 | < 5.00 | 6.66 | < 5.00 | – | 7.12 |
| O=C1CCCN1CCOc1ccc2cc1COCC=CCOCc1cccc(c1)-c1ccnc(n1)N2 (mixture of isomers) | 6.74 | 6.30 | 5.89 | 7.66 | 5.03 | – | 6.85 |
